Results published in ChEMBL document CHEMBL1138555, “N-acylated and N,N'-diacylated imidazolidine-2-thione derivatives and N,N'-diacylated tetrahydropyrimidine-2(1H)-thione analogues: synthesis and antiproliferative activity” (Eur J Med Chem, 2009).

Tested on: MT4
Assay: Antiproliferative activity against human MT4 cells assessed as reduction of growth by MTT assay
Format: functional, cell-based
How it was run: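 MT-4 lymphoblastoid T cells (ATCC) in RPMI 1640 with 10% FCS, penicillin/streptomycin, checked for mycoplasma. 1 × 10⁴ mock-infected cells per well with serial dilutions from a 100 mM DMSO stock. Incubated 4 days at 37 °C, viable cells counted by MTT. IC50 versus untreated controls by linear regression. Mean of three separate experiments.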

CC(=O)/C(=C/N1CCN(C(=O)c2ccco2)C1=O)C(=O)c1ccccc1
IC50: > 100 µM

O=C(c1ccco1)N1CCCN(C(=O)c2ccco2)C1=S
IC50: 36 µM

O=C(c1ccc(Cl)c([N+](=O)[O-])c1)N1CCN(C(=O)c2ccc(Cl)c([N+](=O)[O-])c2)C1=S
IC50: 11 µM

Cc1ccc(C(=O)N2CCN(C=O)C2=S)cc1
IC50: 31 µM

O=C(c1cc(Cl)cc(Cl)c1)N1CCCN(C(=O)c2cc(Cl)cc(Cl)c2)C1=S
IC50: 30 µM

CC(=O)N1CCN(C(C)=O)C1=S
IC50: > 100 µM

O=C(c1ccc(Cl)cc1Cl)N1CCCN(C(=O)c2ccc(Cl)cc2Cl)C1=S
IC50: > 100 µM

CCOC(=O)/C(=C/N1CCN(C(=O)c2ccco2)C1=O)C(=O)c1ccccc1
IC50: 43 µM
